In ChEMBL document CHEMBL1125255, “Romazarit: a potential disease-modifying antirheumatic drug” (J Med Chem, 1991):
Several values for one entry are separate records, joined by “and”; a condition that tells them apart may be missing. Equal entries are not always repeated. Activity calls are given as the source filed them. The rule behind the calls is not given here.

Assays:
Rattus norvegicus [1] = assay: Radiographic change was judged in the area of the tarsus region, using an arbitrary scoring system upon termination of the test (14 days dosing of 100 mg/kg) in a model of type II collagen arthritis in the rat.; type: functional; details: 336 h
Method in brief: (§1)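 Type II collagen arthritis rats, eight per group, oral sodium salts daily from grouping (day 1). Hind limbs X-rayed post mortem. Tibia/talus and tarsus damage scored 0–3 per foot by two observers and averaged; left and right summed (max 6). Compared with arthritic controls by Mann–Whitney U test.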

Rattus norvegicus [2] = assay: Hepatic effect assessed by increase in catalase levels after 14 days of dosing at 100 mg/kg orally.; type: functional
Method in brief: (§2)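 Type II collagen arthritis rats, eight per group, given oral sodium salts daily for 14 days. At termination liver homogenized in ice-cold 0.25 M sucrose and spun 2000 rpm 10 min. Catalase followed by decline in A240 from H2O2 breakdown, expressed as first-order rate constant K. Result given as % change versus normals.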

Rattus norvegicus [3] = assay: Compound was evaluated in developing adjuvant arthritis model rats for its effect on paw edema.; type: functional; set-up: concentration or dose not given beside the values
Method in brief: (§3)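 Female Allen and Hanbury hooded rats, five per group. Right hind paw injected sc on day 0 with heat-killed M. tuberculosis in paraffin oil (5 mg/mL). Compounds given orally as sodium salts in water. Paw volumes of both hind paws measured days 1–4, 1 h after dosing. Percent inhibition taken from area under the curve of the between-paw volume difference.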

Rattus norvegicus [4] = assay: Radiographic change was judged in the area of the talus joint, using an arbitrary scoring system upon termination of the test (14 days dosing of 100 mg/kg) in a model of type II collagen arthritis in the rat.; type: functional; details: 336 h; method in brief: as §1
Rattus norvegicus [5] = assay: Hepatic effect assessed by increase in liver weight after 14 days of dosing at 100 mg/kg orally.; type: functional
Method in brief: (§4)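 Type II collagen arthritis rats, eight per group, daily oral dosing as sodium salts in water for 14 days. Liver weight recorded at termination and expressed as percentage change versus normal animals.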

[6] = Partition coefficient (logP); type: physicochemical; details: octanol/water
Method in brief: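 Compound dissolved in disodium hydrogen phosphate/citric acid buffer pH 7.4 and partitioned against equal volume octan-1-ol. Buffer-phase UV absorbance read before and after partitioning near λmax. P′ from the octanol:buffer absorbance ratio.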

Rattus norvegicus [7] = species: Rattus norvegicus; assay: Percent decrease in serum haptoglobin evaluated in a developing adjuvant arthritis model rats.
Rattus norvegicus [8] = species: Rattus norvegicus; assay: Percent decrease in serum haptoglobin evaluated in a developing adjuvant arthritis model rats; No significant effect
Rattus norvegicus [9] = assay: Compound was evaluated in developing adjuvant arthritis model rats for its effect on paw edema; No significant effect; type: functional, organism-based; method in brief: as §3
Rattus norvegicus [10] = assay: Radiographic change was judged in the area of the talus joint, using an arbitrary scoring system upon termination of the test (0.5 mg/kg 1-5 days dosing,0.25 mg/kg 6-15 days dosing)in a model of type II collagen arthritis in the rat.; type: functional; method in brief: as §1
Rattus norvegicus [11] = assay: Hepatic effect assessed by increase in catalase levels after 14 days of dosing at 50 mg/kg orally.; type: functional; method in brief: as §2
Rattus norvegicus [12] = assay: Radiographic change was judged in the area of the talus joint, using an arbitrary scoring system upon termination of the test (14 days dosing of 50 mg/kg) in a model of type II collagen arthritis in the rat.; type: functional; details: 336 h; method in brief: as §1
Rattus norvegicus [13] = assay: Radiographic change was judged in the area of the tarsus region, using an arbitrary scoring system upon termination of the test (14 days dosing of 50 mg/kg) in a model of type II collagen arthritis in the rat.; type: functional; details: 336 h; method in brief: as §1
Rattus norvegicus [14] = assay: Hepatic effect assessed by increase in liver weight after 14 days of dosing at 50 mg/kg orally.; type: functional; method in brief: as §4
Rattus norvegicus [15] = assay: Radiographic change was judged in the area of the talus joint, using an arbitrary scoring system upon termination of the test (14 days dosing of 1 mg/kg) in a model of type II collagen arthritis in the rat.; type: functional; details: 336 h; method in brief: as §1
Rattus norvegicus [16] = assay: Radiographic change was judged in the area of the tarsus region, using an arbitrary scoring system upon termination of the test (14 days dosing of 1 mg/kg) in a model of type II collagen arthritis in the rat.; type: functional; details: 336 h; method in brief: as §1
Mononuclear cell line = assay: Inhibition of human PGE-2 production.; type: functional, cell-based
Method in brief: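 Human blood mononuclear cells from healthy volunteers stimulated with 2.5 μg/mL phytohaemagglutinin and incubated 24 h with compound (sodium salt). PGE2 measured by RIA.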

[17] = Inhibition of prostaglandin synthetase in sheep seminal vesicle; set-up: species or system Ovis aries
Method in brief: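 Sheep seminal vesicle enzyme (2.5 mg/mL) preincubated 5 min at 30 °C with or without compound (sodium salt, aqueous) plus glutathione 1 mM and adrenaline 625 μM. Integrated prostaglandin/thromboxane peak area compared with the no-drug control.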

Compound | logP [6] | inhibition in vivo at 100 mg/kg (Rattus norvegicus [1]) [%] | Change (Rattus norvegicus [2]) [%] | Inhibition (Rattus norvegicus [3]) [%] | inhibition in vivo at 100 mg/kg (Rattus norvegicus [4]) [%] | Change (Rattus norvegicus [5]) [%] | Decrease (Rattus norvegicus [7]) [%] | Decrease (Rattus norvegicus [8]) | inhibition (Rattus norvegicus [9]) | also measured
CC(C)(OCc1coc(-c2ccc(Cl)cc2)n1)C(=O)O | 0.23 | 44 | 52 | 84 | 59 | 19 | 40 | – | – | –
CC(C)(OCc1coc2ccc(Cl)cc12)C(=O)O | -0.54 | – | – | – | – | – | – | inactive | inactive | –
CC(C)(OCc1cc(-c2ccc(Cl)cc2)no1)C(=O)O | 0.36 | 47 | 73 | 72 | 60 | 47 | 37 | – | – | –
CC(C)(OCc1cc(-c2ccc(Cl)cc2)[nH]n1)C(=O)O | 0.36 | – | – | – | – | – | – | inactive | inactive | –
C[C@@H]1C[C@H]2[C@@H]3CCC4=CC(=O)C=C[C@]4(C)[C@@]3(F)[C@@H](O)C[C@]2(C)[C@@]1(O)C(=O)CO [DEXAMETHASONE] | – | – | – | – | – | – | – | – | – | Inhibition (Rattus norvegicus [10]): 95% and 98%
CC(C)(OCc1csc(-c2ccc(Cl)cc2)n1)C(=O)O | 0.66 | – | – | 81 | – | – | 16 | – | – | –
CC(C)(OCc1cccc(-c2ccc(Cl)cc2)n1)C(=O)O | 0.69 | – | – | – | – | – | – | inactive | inactive | –
CC(C)(OCc1ccc(-c2ccc(Cl)cc2)nn1)C(=O)O | -0.15 | – | – | – | – | – | – | inactive | inactive | –
CC(C)(OCc1ccn(-c2ccc(Cl)cc2)n1)C(=O)O | 0 | – | – | 46 | – | – | 30 | – | – | Change (Rattus norvegicus [11]): 90%; inhibition in vivo at 50 mg/kg (Rattus norvegicus [12]): 48%; inhibition in vivo at 50 mg/kg (Rattus norvegicus [13]): 32%; Change (Rattus norvegicus [14]): 13%
COc1ccc2c(c1)c(CC(=O)O)c(C)n2C(=O)c1ccc(Cl)cc1 [INDOMETHACIN] | – | – | – | 84 | – | – | – | inactive | – | inhibition in vivo at 1 mg/kg (Rattus norvegicus [15]): 48%; inhibition in vivo at 1 mg/kg (Rattus norvegicus [16]): 45%; IC50 (Mononuclear cell line): 300 nM; IC50 [17]: 1200 nM
CC(C)(OCc1cnn(-c2ccc(Cl)cc2)c1)C(=O)O | 0.04 | – | – | 76 | – | – | 37 | – | – | Change (Rattus norvegicus [11]): 180%; inhibition in vivo at 50 mg/kg (Rattus norvegicus [12]): 15%; inhibition in vivo at 50 mg/kg (Rattus norvegicus [13]): 18%; Change (Rattus norvegicus [14]): 70%
CC(C)(OCc1cc2cc(Cl)ccc2o1)C(=O)O | -0.57 | – | – | 39 | – | – | – | inactive | – | –

More lines, main results first:

logP [6] | Compound | inhibition in vivo at 100 mg/kg (Rattus norvegicus [1]) [%] | Change (Rattus norvegicus [2]) [%] | Inhibition (Rattus norvegicus [3]) [%] | inhibition in vivo at 100 mg/kg (Rattus norvegicus [4]) [%] | Change (Rattus norvegicus [5]) [%] | Decrease (Rattus norvegicus [7]) [%] | Decrease (Rattus norvegicus [8]) | inhibition (Rattus norvegicus [9]) | also measured
0.08 | Cn1cc(-c2ccc(Cl)cc2)nc1COC(C)(C)C(=O)O | – | – | – | – | – | – | inactive | inactive | –
0.23 | CC(C)(OCc1ncsc1-c1ccc(Cl)cc1)C(=O)O | – | – | – | – | – | – | inactive | inactive | –
0.15 | CC(C)(OCc1nc(-c2ccc(Cl)cc2)co1)C(=O)O | 39 | 68 | 69 | 63 | 19 | 9 | – | – | –
0.52 | Cc1oc(-c2ccc(Cl)cc2)nc1COC(C)(C)C(=O)O | 54 | 60 | 67 | 65 | 2 | – | inactive | – | –
0.15 | CC(C)(OCc1ncc(-c2ccc(Cl)cc2)o1)C(=O)O | 24 | -10 | 40 | 36 | 3 | 17 | – | – | –
0.11 | CC(C)(OCc1cnc(-c2ccc(Cl)cc2)o1)C(=O)O | 41 | 11 | 33 | 42 | 16 | – | inactive | – | –
0.23 | CC(C)(OCc1scnc1-c1ccc(Cl)cc1)C(=O)O | – | – | – | – | – | – | inactive | inactive | –
0.46 | CC(C)(OCc1cc(-c2ccc(Cl)cc2)on1)C(=O)O | 42 | 140 | 64 | 24 | 41 | 34 | – | – | –
